Test results: publication PMC6544545 (Nature microbiology, 2018)

Legend:
E. coli mutant strains = assay: Relative MIC measurement of mutant and evolved strains; assay type: cell-based, Escherichia coli
[1] = test system: E. coli K12 wild-type and antibiotic-resistant strains; assay: Antibiotic-PGLA combination screen; assay type: cell-based, Escherichia coli; settings: Loewe additivity, EC90%
Method in brief: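 E. coli K12 BW25113 wild-type and 21 strains adapted to one of 10 antibiotics were tested. Single agents ran as 1.6-fold 8-step dilutions spanning 10.5x below to 2.6x above each strain's MIC, plus dilution series at 7 antibiotic:peptide ratios (7:1 to 1:7). Wells received 5×10^4 cells from overnight culture, then 24 h at 30°C, 300 rpm, OD600. Expected (Loewe) and measured EC90% gave CIr per ratio; CI is the mean of the 7 CIr values.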

[2] = test system: antibiotic-resistant bacteria; assay: Antibiotic MIC in the presence of subinhibitory PGLA; assay type: cell-based, Escherichia coli; settings: tetracycline (TET) resistant strain; ½ MIC PGLA (MIC against the wild-type)
Method in brief: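 Each level was tested alone and alongside MIC determination of the antibiotic the strain was adapted to. Growth with peptide alone was scored as growth rate.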

wild-type E. coli = assay: Experimental evolution of resistance followed by MIC measurement; assay type: cell-based, Escherichia coli
[3] = test system: 60 antibiotic-resistant Escherichia coli strains; assay type: cell-based
[4] = test system: antibiotic-resistant E. coli strains; assay: Membrane integrity measurement; assay type: cell-based, Escherichia coli; settings: sensitive strains could not grow on medium with 6% bile acid
Method in brief: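 Bile acid sensitivity came from the high-throughput screen in MS medium. About 103 bacteria/ml were pin-inoculated and grown 24 h at 30°C, 300 rpm, with OD600 read once. Resistant strains ran in 4 replicates and wild-type in 12 on the same plate, and growth arrest was scored per well. Strains unable to grow with 6% bile acid were grouped as sensitive.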

CAP18-resistant bacteria = assay: Susceptibility of CAP18-resistant evolved bacteria to antibiotics; assay type: cell-based; settings: preliminary results

## O=C1CN(/N=C/c2ccc([N+](=O)[O-])o2)C(=O)N1 [nitrofurantoin]
E. coli mutant strains; ompC mutation inserted into wild-type E. coli
  effect of ompC loss-of function mutation on susceptibility: conferred resistance

## Peptide Glycine-Leucine Amide [PGLA]
E. coli mutant strains; marR mutation in E. coli BW25113 or E. coli ATCC 25922
  susceptibility of the marR single point mutant (marR*): collateral sensitivity
[1]; E. coli K12 wild-type, 0.86<CI<1.14 no interaction
  interaction of PGLA with tetracycline (TET), wild-type strain: no interaction
[1]; TET3, CI≤0.86 synergism
  interaction of PGLA with tetracycline (TET), tetracycline-resistant strain TET3: strong synergism
[2]
  growth rate reduction by the peptide applied alone: 40%
wild-type E. coli; laboratory evolution, 160 generations
  evolution of resistance to the peptide: marginal
wild-type E. coli; laboratory-evolved lines
  cross-resistance between PGLA and ciprofloxacin or tetracycline in evolved lines: no substantial cross-resistance

## bactenecin 5 (RFRPPIRRPPIRPPFYPPFRPPIRPPIFPPIRPPFRPPLGPFP; Bactenecin-5; UniProt P19660 131-173, looked up) [BAC5]
[3]; tobramycin-resistant E. coli strains
  interaction of tobramycin-resistant strains with the peptide: cross-resistance rather than collateral sensitivity

## bile acid
[4]
  percentage of antibiotic-resistant strains more susceptible than the wild-type: 75%

## cecropin P1 [CP1]
[3]; 60 laboratory-evolved antibiotic-resistant E. coli strains
  collateral sensitivity of antibiotic-resistant strains towards the peptide: rarely show collateral sensitivity

## rabbit 18-kDa cationic antimicrobial protein [CAP18]
CAP18-resistant bacteria
  consequence of evolving resistance to the peptide: collateral sensitivity to several conventional antibiotics
